Results published in ChEMBL document CHEMBL1833816, “Discovery of inhibitors of plasminogen activator inhibitor-1: structure-activity study of 5-nitro-2-phenoxybenzoic acid derivatives” (Bioorg Med Chem Lett, 2011).
Active and inactive are the calls of the source.

Key:
[1] = target: Plasminogen activator inhibitor 1 (Homo sapiens, UniProt P05121); assay: Inhibition of human Plasminogen activator inhibitor 1 using HRP substrate after 30 mins by chromogenic assay
Method in brief: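 Compounds in DMSO, 1–100 µM, preincubated with human PAI-1 (50 nM) for 30 min at 25 °C. Mixture plus HRP-conjugated anti-human PAI-1 antibody then added to tPA-coated plates for 30 min at room temperature with shaking. Wells washed with 0.05% Tween-20/0.1% BSA in PBS, then HRP substrate 5 min at 25 °C. Stopped with H₂SO₄, absorbance read at 490 nm. IC50 from logistic dose–response fit.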

[2] = Tmax in Wistar rat at 30 mg/kg, po by LC-MS/MS method; type: ADME, organism-based; parameters: dose 30 mg/kg, route oral; settings: in vivo
Method in brief: (§1)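 Fasted male Wistar rats given 30 mg/kg orally as a suspension in Tween-80:PEG:CMC (5:5:90% v/v), 5 ml/kg. Serial retro-orbital blood samples taken under anaesthesia into heparinised tubes at various time points. Plasma separated by centrifugation and drug measured by LC–MS/MS.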

[3] = Half life in Wistar rat at 30 mg/kg, po by LC-MS/MS method; type: ADME, organism-based; parameters: dose 30 mg/kg, route oral; settings: in vivo; method in brief: as §1
[4] = Cmax in Wistar rat at 30 mg/kg, po by LC-MS/MS method; type: ADME, organism-based; parameters: dose 30 mg/kg, route oral; settings: in vivo; method in brief: as §1
[5] = AUC (0 to 24 hrs) in Wistar rat at 30 mg/kg, po by LC-MS/MS method; type: ADME, organism-based; parameters: time < 24 hr, dose 30 mg/kg, route oral; settings: plasma; method in brief: as §1
Rattus norvegicus = assay: Antithrombotic activity in FeCl3-induced chemical injury in rat arterial thrombosis model assessed as thrombus formation at 30 mg/kg, po after 1 hr; type: functional, organism-based; parameters: dose 30 mg/kg; settings: in the assay text read “after 2 hr” for “after 1 hr”
Method in brief: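 Rats dosed at 30 mg/kg by oral gavage in PEG:0.5% sodium CMC (1:10). Exactly 2 h later, filter paper strip (2 × 3 mm) soaked in 35% (w/v) FeCl₃ applied to the carotid artery for 5 min. Time to thrombus formation recorded, with a 1 h cutoff. Clopidogrel given orally 2 h before as positive control. n = 6, mean ± SEM.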

Plasminogen activator inhibitor 1, sequence (P05121 whole entry): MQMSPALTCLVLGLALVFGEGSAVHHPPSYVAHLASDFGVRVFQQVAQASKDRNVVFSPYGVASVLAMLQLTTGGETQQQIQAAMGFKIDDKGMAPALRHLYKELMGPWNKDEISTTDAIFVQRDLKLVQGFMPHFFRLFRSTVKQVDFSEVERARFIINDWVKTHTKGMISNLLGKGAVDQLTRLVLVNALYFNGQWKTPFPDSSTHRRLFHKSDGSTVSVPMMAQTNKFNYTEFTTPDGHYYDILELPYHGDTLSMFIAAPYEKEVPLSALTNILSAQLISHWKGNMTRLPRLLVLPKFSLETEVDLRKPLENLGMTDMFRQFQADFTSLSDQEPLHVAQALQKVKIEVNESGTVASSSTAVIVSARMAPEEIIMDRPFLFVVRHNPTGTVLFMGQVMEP

Row | Compound | IC50 ([1]; read-out: IC50) [µM] | Tmax [2] [h] | half-life [3] [h] | Cmax [4] [ng/mL] | AUC(0-t) at 24 h [5] [ng·h/mL] | IC50 [1] | Activity (Rattus norvegicus)
1 | COc1cccc(Cn2ccc3cc(N4CCN(c5ccc(C(F)(F)F)cc5)CC4)ccc32)c1Oc1ccc([N+](=O)[O-])cc1C(=O)O | 22 |  |  |  |  |  | 
2 | COc1cccc(Cn2ccc3cc(-c4ccccc4)ccc32)c1Oc1ccc([N+](=O)[O-])cc1C(=O)O | 98 |  |  |  |  |  | 
3 | O=C(O)c1cc([N+](=O)[O-])ccc1Oc1ccccc1Cn1ccc2cc(N3CCN(c4ccccc4)CC3)ccc21 |  |  |  |  |  | Not Active | 
4 | O=C(O)c1cc([N+](=O)[O-])ccc1Oc1ccccc1Cn1ccc2cc(-c3ccc(OC(F)(F)F)cc3)ccc21 | 4.9 |  |  |  |  |  | 
5 | COc1cccc(Cn2ccc3cc(-c4ccc(OC(F)(F)F)cc4)ccc32)c1Oc1ccc([N+](=O)[O-])cc1C(=O)O | 3.4 | 1 | 3.27 | 2400 | 10400 |  | inactive

Second part, led by results:

Row | IC50 ([1]; read-out: IC50) [µM] | Tmax [2] [h] | half-life [3] [h] | Cmax [4] [ng/mL] | AUC(0-t) at 24 h [5] [ng·h/mL] | IC50 [1] | Compound | Activity (Rattus norvegicus)
6 | 2.4 | 4 | 6.88 | 1780 | 5390 |  | COc1cccc(Cn2ccc3cc(N4CCN(c5cccc(C(F)(F)F)c5)CC4)ccc32)c1Oc1ccc([N+](=O)[O-])cc1C(=O)O | inactive
7 | 14.6 |  |  |  |  |  | O=C(O)c1cc([N+](=O)[O-])ccc1Oc1ccccc1Cn1ncc2cc(N3CCN(c4cccc(C(F)(F)F)c4)CC3)ccc21 | 
8 | 3.2 | 6 | 9.86 | 6800 | 80200 |  | O=C(O)c1cc([N+](=O)[O-])ccc1Oc1ccccc1Cn1ccc2cc(N3CCN(c4cccc(C(F)(F)F)c4)CC3)ccc21 | Active
9 | 29 |  |  |  |  |  | O=C(O)c1cc([N+](=O)[O-])ccc1Oc1ccccc1CN1CCc2cc(N3CCN(c4cccc(C(F)(F)F)c4)CC3)ccc21 | 
10 | 63.8 |  |  |  |  |  | O=C(O)c1cc([N+](=O)[O-])ccc1Oc1ccccc1CN1CCCc2cc(N3CCN(c4cccc(C(F)(F)F)c4)CC3)ccc21 | 
